# Measured values from different studies.
Structure (SMILES),host,medium,route,dose,setting,endpoint,result
C=CCn1c(=O)c2cnc(Nc3ccc(N4CCN(C)CC4)cc3)nc2n1-c1ccc2c(n1)[C@@](O)(CC)CC2,mouse,plasma,intravenous,3 mg/kg,,Vd,3.4 L/kg
OCc1nc2ccc(NCc3ccc(C(F)(F)F)cc3)cc2[nH]1,male BALB/c mouse,plasma,intravenous,1 mg/kg,,Vd,4 L/kg
CC(C)(C)c1sc2ncnc(Oc3c(F)cccc3OC(F)(F)F)c2c1-c1ccc(Cl)cc1,mouse,plasma,intravenous,1 mg/kg,,Vd,1.3 L/kg
C[C@@H]1COCCN1c1cc(=O)n2c(n1)N(Cc1cncc(Cl)c1)[C@H](C(F)(F)F)CC2,C57BL/6 mouse,plasma,intraperitoneal,10 mg/kg,single dose,Vd,7.05 L/kg
CN(C)C(=O)c1cc2cnc(Nc3ccc(-c4ccc5c(=O)cc(N6CCOCC6)oc5c4)cc3)nc2n1C1CCCC1.Cl,BALB/c mouse,plasma,oral,20 mg/kg,,Vd/F,17.7 L/kg
COCC(=O)N1CCc2[nH]c3c(Cl)c(Cl)ccc3c2[C@@H]1C,C57BL/6 mouse,blood,intravenous,1 mg/kg,,Vd,1.23 L/kg
CCCC[C@@H](NC(=O)[C@@H](Cc1cn(C(=O)OC)c2ccccc12)NC(=O)[C@H](CC(C)(C)C)NC(=O)N1[C@H](C)CCC[C@@H]1C)C(=O)O,male CD-1 mouse,plasma,intravenous,3 mg/kg,,Vd,6.6 L/kg
NCc1cc2c(cc1F)C(=O)N(C1CCC(=O)NC1=O)C2 (centres unmarked),male CD-1 mouse,plasma,intravenous,1 mg/kg,,Vd,6.5 L/kg
CC(C)[C@@H](CS(=O)(=O)C(C)C)N1C(=O)[C@@](C)(CC(=O)O)C[C@H](c2cccc(Cl)c2)[C@H]1c1ccc(Cl)cc1,FVB mouse,plasma,oral,20 mg/kg,single dose,Vd/F,12.2 L/kg
Cc1nc2ccc(OCc3ccc(C(F)(F)F)cc3)cc2[nH]1,male BALB/c mouse,plasma,oral,10 mg/kg,,Vd/F,7.35 L/kg
O=C1CCC(N2Cc3cc(CO)c(F)cc3C2=O)C(=O)N1 (centres unmarked),male CD-1 mouse,plasma,intravenous,1 mg/kg,,Vd,2.8 L/kg
